Experimental findings from ChEMBL document CHEMBL1156914, “Novel inhibitors of dengue virus methyltransferase: discovery by in vitro-driven virtual screening on a desktop computer grid” (J Med Chem, 2010) are described below.

One data set has as its system dengue virus type 2. In words: Antiviral activity against Dengue virus type 2 infected in human A549 cells assessed as decrease in viral E protein production by cell-based flavivirus immunodetection assay. The data set is classed as functional, organism-based.
Data set [1] has as its target T1, Genome polyprotein (dengue virus type 2, UniProt P12823). In words: Inhibition of Dengue virus type 2 NS5 RNA methyltransferase SAM site with 0.1 % TX100.
Data set [2] is described as follows: Cytotoxicity against human A549 cells after 48 hrs. The data set is classed as cell-based.
For data set [3], the target named is T1, Genome polyprotein. Briefly: Inhibition of Dengue virus type 2 NS5 RNA methyltransferase SAM site.
The target of data set [4] is T1, Genome polyprotein. Briefly: Inhibition of Dengue virus type 2 NS5 RNA methyltransferase RNA site.
Data set [5] has as its target T1, Genome polyprotein. Briefly: Inhibition of Dengue virus type 2 NS5 RNA methyltransferase RNA site with 0.1 % TX100. The gist of the method: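 Detergent-sensitivity variant of the SPA methyl-transfer assay: 0.1% Triton X-100 added to the reaction mix. Otherwise 25 nM DENV2 MTase, 40 nM biotinylated RNA, 20 min room-temperature preincubation, 0.56 μM [3H]AdoMet. Counts read after bead stop. Duplicate wells.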

The target in data set [6] is T1, Genome polyprotein. Briefly: Inhibition of Dengue virus type 2 NS5 RNA methyltransferase by spin-down assay.
The target in data set [7] is T1, Genome polyprotein. In words: Inhibition of Dengue virus type 2 NS5 RNA methyltransferase at 8 nM enzyme concentration.
Data set [8] deals with T1, Genome polyprotein. Briefly: Inhibition of Dengue virus type 2 NS5 RNA methyltransferase at 80 nM enzyme concentration.

T1 sequence (P12823 2489-3388 limits assumed): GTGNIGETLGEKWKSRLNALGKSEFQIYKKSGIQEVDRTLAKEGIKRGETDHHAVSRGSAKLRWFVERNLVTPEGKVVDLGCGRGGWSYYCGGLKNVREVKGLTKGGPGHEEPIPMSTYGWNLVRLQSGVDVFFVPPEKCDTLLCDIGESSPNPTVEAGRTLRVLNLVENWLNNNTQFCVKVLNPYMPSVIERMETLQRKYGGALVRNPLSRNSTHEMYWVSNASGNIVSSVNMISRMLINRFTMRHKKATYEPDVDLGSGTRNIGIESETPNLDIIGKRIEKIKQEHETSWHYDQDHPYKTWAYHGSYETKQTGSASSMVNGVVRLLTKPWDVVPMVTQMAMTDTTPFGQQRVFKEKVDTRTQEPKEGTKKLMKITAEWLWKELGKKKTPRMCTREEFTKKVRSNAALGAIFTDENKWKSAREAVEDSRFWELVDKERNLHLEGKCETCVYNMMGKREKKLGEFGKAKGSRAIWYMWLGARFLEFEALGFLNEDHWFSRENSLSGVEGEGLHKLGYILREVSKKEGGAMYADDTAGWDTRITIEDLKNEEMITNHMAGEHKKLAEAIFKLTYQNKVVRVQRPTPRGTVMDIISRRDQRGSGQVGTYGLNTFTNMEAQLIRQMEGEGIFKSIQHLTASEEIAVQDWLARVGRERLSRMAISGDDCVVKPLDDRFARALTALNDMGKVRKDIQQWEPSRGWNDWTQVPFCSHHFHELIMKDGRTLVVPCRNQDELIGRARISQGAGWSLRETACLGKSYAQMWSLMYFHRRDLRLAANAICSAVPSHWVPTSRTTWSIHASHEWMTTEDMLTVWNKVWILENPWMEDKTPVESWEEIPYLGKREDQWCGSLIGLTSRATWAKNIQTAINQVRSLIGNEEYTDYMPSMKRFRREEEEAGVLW

One may read the EC50 as the midpoint of the concentration-response curve. As a reminder, the IC50 is the concentration that gives 50% inhibition. Low values mean higher potency, high ones lower potency. One may read the CC50 as the concentration giving 50% cytotoxicity. High values mean better tolerance by the cells, low ones harm at low concentration. As to `O=C(O)c1cnc2c([N+](=O)[O-])cccc2c1O`, the EC50 with dengue virus type 2 is over 100 µM. Besides, the IC50 against Genome polyprotein [1] and against Genome polyprotein [3] was 14.3 µM each time. Besides, the CC50 at 48 h in data set [2] was over 100 µM.

For `O=C(O)c1ccc(S(=O)(=O)c2ccc(C(=O)O)cc2)cc1`, the IC50 against Genome polyprotein [1] is over 100 µM; at Genome polyprotein [3], 29.9 µM.

Regarding `NC(=O)C1=CN(Cc2ccccc2)C=CC1`, the IC50 at Genome polyprotein [1] was over 100 µM; against Genome polyprotein [3] it was 25.3 µM.

On to `Cc1cc(C(=O)CSc2nc(N)cc(=O)[nH]2)c(C)n1Cc1ccc2c(c1)OCO2`, for which the IC50 at Genome polyprotein [1] is over 100 µM; against Genome polyprotein [3] it was 16.1 µM.

Turning to `O=C(CCCCC(=O)N/N=C/c1ccc(O)cc1O)N/N=C/c1ccc(O)cc1O`, the IC50 at Genome polyprotein [1] was over 25 µM; against Genome polyprotein [3] it was 4.29 µM.

For the compound `Cc1ccccc1COc1ccc(C(=O)[C@@H]2C(=O)C(=O)N(Cc3ccncc3)[C@H]2c2cccc(O)c2)cc1`, the IC50 at Genome polyprotein [1] is over 100 µM; against Genome polyprotein [3], 9.62 µM.

As for `O=C(O)CCC(=O)N1NC(c2c(O)nc3ccc(Cl)cc3c2-c2ccccc2)=C[C@@H]1c1ccc(Br)cc1`, the IC50 on Genome polyprotein [4] came out at 4.42 µM; on Genome polyprotein [5] it was 44.5 µM. Besides, the EC50 in the data set with dengue virus type 2 was over 100 µM. This compound also gave a CC50 at 48 h in data set [2] of over 100 µM.

Regarding `O=C(O)COc1ccccc1/C=N\NC(=O)Cc1csc(Nc2cccc(C(F)(F)F)c2)n1`, the values for the IC50 against Genome polyprotein [4] and at Genome polyprotein [5] were 12.4 µM and over 100 µM, respectively.

As to `O=C(Cn1ccc(=O)[nH]c1=O)Nc1ccc(O)c([N+](=O)[O-])c1`, the figures for the IC50 against Genome polyprotein [1] and on Genome polyprotein [3] were over 100 µM and 29 µM, respectively.

Take `Cc1cc(/C=N\NC(=O)Nc2ccccc2)c(C)n1-c1cc(C(=O)O)cc(C(=O)O)c1`: the IC50 against Genome polyprotein [4] is 20.3 µM; at Genome polyprotein [5], over 100 µM.

On to `Cc1ccc(C23CC4CC(CC(C(=O)Nc5cccc(C(=O)O)c5)(C4)C2)C3)cc1`, for which the IC50 was 37.5 µM against Genome polyprotein [4] and over 100 µM against Genome polyprotein [5].

With `O=C(O)c1cccc(NC(=O)c2ccc(CSc3ccc(Br)cc3)cc2)c1`, the IC50 was 7.99 µM against Genome polyprotein [4] and over 100 µM against Genome polyprotein [5].

Regarding `COc1ccc(/C=C2/CN(CCCC(=O)O)C(=O)C2=O)cc1`, the IC50 on Genome polyprotein [6] came to 10.5 µM; against Genome polyprotein [1], 4.47 µM; on Genome polyprotein [3], 8.78 µM. Also, the EC50 in the data set on dengue virus type 2 was over 100 µM. Moreover, the CC50 at 48 h in data set [2] was over 100 µM.

As to `O=S(=O)(O)c1cccc(NNc2ccc(Nc3ccccc3)cc2)c1`, the IC50 worked out at 7.62 µM against Genome polyprotein [7]; 7.56 µM against Genome polyprotein [4]; 10.2 µM against Genome polyprotein [8]; 10.7 µM against Genome polyprotein [6]; 7.14 µM on Genome polyprotein [5]. Moreover, the EC50 in the data set with dengue virus type 2 is over 100 µM. Also, the CC50 at 48 h in [2] was over 100 µM.

In the case of `Cc1c(CC(=O)N[C@@H](Cc2c[nH]c3ccc(O)cc23)C(=O)O)c(=O)oc2cc3occ(C(C)(C)C)c3cc12`, the IC50 was 11.9 µM against Genome polyprotein [4] and over 100 µM against Genome polyprotein [5].

As to `COc1cc(/C=C2/NC(=O)N(Cc3ccc(Cl)cc3Cl)C2=O)ccc1O[C@H](C)C(=O)O`, the IC50 against Genome polyprotein [4] is 11.3 µM; at Genome polyprotein [5], over 100 µM.

As for `O=C1NC(=O)/C(=C\c2ccc(O)cc2)N1`, the results for the IC50 against Genome polyprotein [1] and against Genome polyprotein [3] were over 100 µM and 27.6 µM, respectively.

For `O=C(O)c1ccccc1/C=N/NC(=O)c1cc(-c2ccco2)nc2ccccc12`, the IC50 amounted to 4.8 µM against Genome polyprotein [4], 4.34 µM at Genome polyprotein [6] and 4.91 µM against Genome polyprotein [5]. For the same compound, the EC50 in the data set on dengue virus type 2 is over 100 µM. Also, the CC50 at 48 h in data set [2] is over 100 µM.

Regarding `CCN(CC)c1ccc(/C=N\Nc2ccc(Cl)c(C(=O)O)c2)c(O)c1`, the 50% inhibitory concentration (IC50) at Genome polyprotein [4] came out at 13.5 µM; on Genome polyprotein [5], 87.1 µM. Besides, in the data set with dengue virus type 2, the EC50 is 50 µM. Also, the CC50 at 48 h in [2] was found to be 75.1 µM.

Regarding `O=S(=O)(Nc1ccccc1)c1cc(S(=O)(=O)Nc2ccccc2)c2cc(O)ccc2c1`, the IC50 against Genome polyprotein [1] is over 100 µM; against Genome polyprotein [3], 21.1 µM.

As to `CCOc1cc(/C=C2\C(=O)N(c3ccc4ccccc4c3)N=C2C)ccc1OCCC(=O)O`, the IC50 against Genome polyprotein [4] is 7.11 µM; on Genome polyprotein [5], over 100 µM.

In the case of `O=C(N/N=C\c1ccccc1C(=O)O)c1ccc(COc2ccc3ccccc3c2)cc1`, the IC50 was 8.81 µM against Genome polyprotein [4] and over 100 µM on Genome polyprotein [5].

As for `O=C(O)COc1ccc(Br)cc1/C=C1\CC/C(=C\c2cc(Br)ccc2OCC(=O)O)C1=O`, the IC50 on Genome polyprotein [4] is 2.81 µM; at Genome polyprotein [5], 19.5 µM. The EC50 in the data set with dengue virus type 2 is over 100 µM. In [2], this compound yielded a CC50 at 48 h of over 100 µM.

For the compound `O=C(O)c1ccccc1C(=O)Nc1nc(-c2ccc3ccccc3c2)cs1`, the IC50 against Genome polyprotein [4] was 14.5 µM; on Genome polyprotein [5], over 100 µM.

For `O=C(c1cccc([N+](=O)[O-])c1)c1no[n+]([O-])c1C(=O)c1cccc([N+](=O)[O-])c1`, the figures for the IC50 against Genome polyprotein [1] and at Genome polyprotein [3] were over 100 µM and 31.4 µM, respectively.

Consider `O=C1C(=O)N(Cc2cccnc2)[C@H](c2cccc(Oc3ccccc3)c2)/C1=C(/O)c1ccco1`, for which the figures for the IC50 at Genome polyprotein [1] and against Genome polyprotein [3] were over 100 µM and 12.8 µM, respectively.

Take `Cc1ccc(Cl)cc1NS(=O)(=O)c1ccc(NS(=O)(=O)c2ccc3ccccc3c2)cc1`: the IC50 on Genome polyprotein [4] came to 9.28 µM; against Genome polyprotein [5], 64.2 µM. Further, the EC50 with dengue virus type 2 came to 12 µM. In [2], this compound yielded a CC50 at 48 h of 22.7 µM.

For `N#Cc1c(NC(=O)c2cccc(S(=O)(=O)Nc3ccc(C(=O)O)cc3)c2)sc2c1CCCC2`, the IC50 was 17.6 µM on Genome polyprotein [4] and over 100 µM against Genome polyprotein [5].

For `COc1ccc(CN(CC[C@@H](c2ccccc2)c2ccco2)C(=O)c2ccoc2)cc1`, the IC50 was over 25 µM against Genome polyprotein [1] and 2.91 µM at Genome polyprotein [3].

On to `COc1cc(NS(=O)(=O)c2ccc(NC(=O)/C=C/c3cccc4ccccc34)cc2)nc(OC)n1`, for which the IC50 at Genome polyprotein [4] is 6.83 µM; at Genome polyprotein [5], over 100 µM.

For `Cc1ccc(C)c(C(=O)C2=C(O)C(=O)N(CCc3ccccc3)[C@@H]2c2ccc(O)cc2)c1`, the IC50 is over 100 µM against Genome polyprotein [1] and 9.84 µM against Genome polyprotein [3].

Regarding `COc1cc(CNc2ccc(C(=O)O)cc2)ccc1OCc1ccccc1Cl`, the IC50 on Genome polyprotein [4] is 13.2 µM; on Genome polyprotein [5] it was over 100 µM.

In the case of `COc1ccc2c(c1)C(CC(=O)O)CN2Cc1ccccc1` (stereo unspecified), the IC50 was over 100 µM against Genome polyprotein [1] and 27.5 µM at Genome polyprotein [3].

Consider `Cc1cc(O)c2c(c1)C(=O)c1cc(O)cc(O)c1C2=O` [EMODIN], for which, in the data set with dengue virus type 2, the EC50 was 10.9 µM. The IC50 stood at 79.8 µM against Genome polyprotein [1] and 16.9 µM against Genome polyprotein [3]. Moreover, in data set [2], the CC50 at 48 h amounted to 30.7 µM.
